Measurements taken from ChEMBL document CHEMBL1138683 (J Med Chem, 2004).

Assays:
Mus musculus [1] = experiment: Anti convulsant activity administered intra peritoneally to mouse at maximal electroshock test at 0.5 h after the drug administered with dose of 300 mg/kg; 0/1= No of animals protected /No of animals tested; assay type: functional
[2] = Anti convulsant activity administered intra peritoneally to mouse for toxicity at 4 hr with dose of 300 mg/kg; 0/2= No of animals exhibiting toxicity /No of animals tested; assay type: organism-based; parameters: dose 300 mg/kg; details: in vivo, ip
Mus musculus [3] = experiment: Anti convulsant activity administered intra peritoneally to mouse at maximal electroshock test at 4 hr after the drug administered with dose of 30 mg/kg; 0/1= No of animals protected /No of animals tested; assay type: functional
Rattus norvegicus [4] = experiment: Anticonvulsant activity after oral administration of 100 mg/kg dose after 4 hr in rats; +means 25% of the animals protected; assay type: functional, organism-based; parameters: dose 100 mg/kg
Procedure, shortened: (§1)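 Oral dosing of rats at a single dose, compound dissolved or suspended in 0.5% methylcellulose. Protection in the MES or scMet test checked 15 min, 30 min, 1 h, 2 h and 4 h after dosing. Scored as 25/50/75/100% of animals protected (+ to ++++), – for none.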

[5] = Anti convulsant activity administered intra peritoneally to mouse for toxicity at 4 hr with dose of 100 mg/kg; 0/4= No of animals exhibiting toxicity /No of animals tested; assay type: organism-based; parameters: dose 100 mg/kg; details: in vivo, ip
[6] = Anti convulsant activity administered intra peritoneally to mouse for toxicity at 0.5 hr with dose of 300 mg/kg; 4/4= No of animals exhibiting toxicity /No of animals tested; assay type: organism-based; parameters: dose 300 mg/kg; details: in vivo, ip
[7] = Anti convulsant activity administered intra peritoneally to mouse for toxicity at 0.5 hr with dose of 30 mg/kg; 0/4= No of animals exhibiting toxicity /No of animals tested; assay type: organism-based; parameters: dose 30 mg/kg; details: in vivo, ip
Mus musculus [8] = experiment: Anti convulsant activity administered intra peritoneally to mouse for subcutaneous metrazol test at 4 hr with dose of 300 mg/kg; 0/1= No of animals protected /No of animals tested; assay type: functional
Rattus norvegicus [9] = experiment: Anticonvulsant activity after oral administration of 100 mg/kg dose after 4 hr in rats;+ means 25% of the animals protected; assay type: functional, organism-based; parameters: dose 100 mg/kg; procedure, shortened: as §1
Mus musculus [10] = experiment: Anti convulsant activity administered intra peritoneally to mouse for subcutaneous metrazol test at 0.5 hr with dose of 100 mg/kg; 0/1= No of animals protected /No of animals tested; assay type: functional
Mus musculus [11] = experiment: Anti convulsant activity administered intra peritoneally to mouse for subcutaneous metrazol test at 0.5 h with dose of 300 mg/kg; 0/1= No of animals protected /No of animals tested; assay type: functional
Mus musculus [12] = experiment: Anti convulsant activity administered intra peritoneally to mouse for subcutaneous metrazol test at 0.5 hr with dose of 30 mg/kg; 0/1= No of animals protected /No of animals tested; assay type: functional
[13] = Anti convulsant activity administered intra peritoneally to mouse for toxicity at 0.5 hr with dose of 100 mg/kg; 1/8= No of animals exhibiting toxicity /No of animals tested; assay type: organism-based; parameters: dose 100 mg/kg; details: in vivo, ip
Rattus norvegicus [14] = experiment: Anticonvulsant activity after oral administration of 100 mg/kg dose after 1 hr in rats; + means 25% of the animals protected; assay type: functional, organism-based; parameters: dose 100 mg/kg; procedure, shortened: as §1
Mus musculus [15] = experiment: Anti convulsant activity administered intra peritoneally to mouse for subcutaneous metrazol test at 4 hr after the drug administered with dose of 30 mg/kg; 0/1= No of animals protected /No of animals tested; assay type: functional; details: route intraperitoneal
Mus musculus [16] = experiment: Anti convulsant activity administered intra peritoneally to mouse for subcutaneous metrazol test at 4 hr after the drug administered with dose of 100 mg/kg; 0/1= No of animals protected /No of animals tested; assay type: functional
Mus musculus [17] = experiment: Anticonvulsant activity administered intraperitoneally to mouse for toxicity at 4 hr with dose of 30 mg/kg; assay type: functional; details: route intraperitoneal
Procedure, shortened: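 Mice given compound i.p. at 30, 100 or 300 mg/kg, dissolved or suspended in 0.5% methylcellulose. Toxicity scored 0.5 h and 4 h after dosing, recorded as number of animals showing toxicity per number tested.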

Mus musculus [18] = experiment: Anti convulsant activity administered intra peritoneally to mouse at maximal electroshock test at 4 hr after the drug administered with dose of 300 mg/kg; 0/1= No of animals protected /No of animals tested; assay type: functional
Mus musculus [19] = experiment: Anti convulsant activity administered intra peritoneally to mouse at maximal electroshock test at 4 hr after the drug administered with dose of 100 mg/kg; 0/3= No of animals protected /No of animals tested; assay type: functional
Mus musculus [20] = experiment: Anti convulsant activity administered intra peritoneally to mouse at maximal electroshock test at 0.5 h after the drug administered with dose of 30 mg/kg; 0/1= No of animals protected /No of animals tested; assay type: functional
Rattus norvegicus [21] = experiment: Anticonvulsant activity after oral administration of 100 mg/kg dose after 2 hr in rats; + means 25% of the animals protected; assay type: functional, organism-based; parameters: dose 100 mg/kg; procedure, shortened: as §1
Mus musculus [22] = experiment: Anti convulsant activity administered intra peritoneally to mouse at maximal electroshock test at 0.5 hr after the drug administered with dose of 100 mg/kg; 0/3= No of animals protected /No of animals tested; assay type: functional
[23] = (§2) Anti convulsant activity administered intra peritoneally to mouse for toxicity at 4 hr with dose of 30 mg/kg; 0/2= No of animals exhibiting toxicity /No of animals tested; assay type: organism-based; parameters: dose 30 mg/kg; details: in vivo, ip
Rattus norvegicus [24] = experiment: Anticonvulsant activity after oral administration of 100 mg/kg dose after 30 min in rats; +++ means 75% of the animals protected; assay type: functional, organism-based; parameters: dose 100 mg/kg; procedure, shortened: as §1
Mus musculus [25] = experiment: as §2; assay type: functional
Rattus norvegicus [26] = experiment: Anticonvulsant activity after oral administration of 100 mg/kg dose after 2 hr in rats;++ means 50% of the animals protected; assay type: functional, organism-based; parameters: dose 100 mg/kg; procedure, shortened: as §1
[27] = Anti convulsant activity administered intra peritoneally to mouse for toxicity at 0.5 hr with dose of 100 mg/kg; 0/8= No of animals exhibiting toxicity /No of animals tested; assay type: organism-based; parameters: dose 100 mg/kg; details: in vivo, ip
[28] = Anti convulsant activity administered intra peritoneally to mouse for toxicity at 0.5 hr with dose of 300 mg/kg; 0/4= No of animals exhibiting toxicity /No of animals tested; assay type: organism-based; parameters: dose 300 mg/kg; details: in vivo, ip
Rattus norvegicus [29] = experiment: Anticonvulsant activity after oral administration of 50 mg/kg dose after 30 min in rats; + means 25% of the animals protected; assay type: functional, organism-based; parameters: dose 50 mg/kg
Procedure, shortened: (§3)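 Rats dosed orally with compound dissolved or suspended in 0.5% methylcellulose (0.04 mL per 10 g body weight). Anticonvulsant protection (MES or scMet) and toxicity scored at 15 min, 30 min, 1 h, 2 h and 4 h after dosing. Graded in steps of 25% of animals protected or showing toxicity.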

Mus musculus [30] = experiment: Anti convulsant activity administered intra peritoneally to mouse for subcutaneous metrazol test at 0.5 hr with dose of 300 mg/kg; 1/1= No of animals protected /No of animals tested; assay type: functional
Rattus norvegicus [31] = experiment: Anticonvulsant activity after oral administration of 30 mg/kg dose after 4 hr in rats; +means 25% of animals protected; assay type: functional, organism-based; parameters: dose 30 mg/kg; procedure, shortened: as §1
[32] = Anti convulsant activity administered intra peritoneally to mouse for toxicity at 4 hr with dose of 300 mg/kg; 1/2= No of animals exhibiting toxicity /No of animals tested; assay type: organism-based; parameters: dose 300 mg/kg; details: in vivo, ip
Mus musculus [33] = experiment: Anti convulsant activity administered intra peritoneally to mouse at maximal electroshock test at 0.5 hr after the drug administered with dose of 300 mg/kg; 1/1= No of animals protected /No of animals tested; assay type: functional
Rattus norvegicus [34] = experiment: Anticonvulsant activity after oral administration of 30 mg/kg dose after 15 min in rats; + means 25% of the animals protected; assay type: functional, organism-based; parameters: dose 30 mg/kg; procedure, shortened: as §1
Rattus norvegicus [35] = experiment: Anticonvulsant activity after oral administration of 30 mg/kg dose after 30 min in rats; -means No protection; assay type: functional, organism-based; parameters: dose 30 mg/kg; procedure, shortened: as §1
Rattus norvegicus [36] = experiment: Anticonvulsant activity after oral administration of 50 mg/kg dose after 30 min in rats; ++ means 50% of animals protected; assay type: functional, organism-based; parameters: dose 50 mg/kg; procedure, shortened: as §3
Rattus norvegicus [37] = experiment: Anticonvulsant activity after oral administration of 50 mg/kg dose after 15 min in rats; +++ means 75% of the animals protected; assay type: functional, organism-based; parameters: dose 50 mg/kg; procedure, shortened: as §1
Rattus norvegicus [38] = experiment: Anticonvulsant activity after oral administration of 100 mg/kg dose after 1 hr in rats;+ means 25% of the animals protected; assay type: functional, organism-based; parameters: dose 100 mg/kg; procedure, shortened: as §1
Rattus norvegicus [39] = experiment: Anticonvulsant activity after oral administration of 100 mg/kg dose after 30 min in rats; +means 25% of the animals protected; assay type: functional, organism-based; parameters: dose 100 mg/kg; procedure, shortened: as §1

| SMILES | Activity (Mus musculus [1]) | Toxicity [2] | Activity (Mus musculus [3]) | Toxicity [5] | Toxicity [6] | Toxicity [7] | Activity (Mus musculus [8]) | Activity (Mus musculus [10]) | Activity (Mus musculus [11]) | Activity (Mus musculus [12]) | Toxicity [13] | Activity (Rattus norvegicus [14]) | Activity (Mus musculus [15]) | Activity (Mus musculus [16]) | Activity (Mus musculus [18]) | Activity (Mus musculus [19]) | Activity (Mus musculus [20]) | Activity (Mus musculus [22]) | Toxicity [23] | Toxicity [27] | other results |
| --- | --- | --- | --- | --- | --- | --- | --- | --- | --- | --- | --- | --- | --- | --- | --- | --- | --- | --- | --- | --- | --- |
| CCC(CO)NC(=O)C1C(C)(C)C1(C)C (stereo not drawn) | 0 | 0 | 0 | 0 | 4 | 0 | 0 | 0 | 0 | 0 | 1 | 25% of the animals protected | 0 | 0 | 0 | 0 | 0 | 0 |  |  | Anticonvulsant Activity (Rattus norvegicus [4]): 25% of the animals protected; Activity (Rattus norvegicus [9]): 25% of the animals protected; Toxicity (Mus musculus [17]): 0; Activity (Rattus norvegicus [21]): 25% of the animals protected |
| CC1(C)C(C(=O)NCCS(=O)(=O)[O-])C1(C)C.[Na+] | 0 | 0 | 0 | 0 |  | 0 | 0 |  | 0 | 0 |  | 25% of the animals protected | 0 | 0 | 0 | 0 | 0 |  | 0 | 0 | Activity (Rattus norvegicus [4]): 25% of the animals protected; Activity (Rattus norvegicus [24]): 25% of the animals protected; Activity (Mus musculus [25]): 0; Anticonvulsant Activity (Rattus norvegicus [26]): 50% of the animals protected; Activity (Rattus norvegicus [21]): 25% of the animals protected; Toxicity [28]: 0 |
| CC1(C)C(C(=O)NNC(=O)C2C(C)(C)C2(C)C)C1(C)C | 0 | 0 | 0 | 0 |  | 0 | 0 |  | 0 | 0 |  |  | 0 | 0 | 0 | 0 | 0 |  | 0 | 0 | Activity (Mus musculus [25]): 0; Activity (Rattus norvegicus [29]): 25% of the animals protected; Toxicity [28]: 0 |
| CC1(C)C(C(=O)NCCF)C1(C)C |  |  | 0 | 0 | 4 | 0 | 1 | 0 |  | 0 |  |  | 0 | 0 | 0 | 0 | 0 | 0 | 0 | 0 | Activity (Mus musculus [30]): 1; Activity (Rattus norvegicus [31]): 25% of animals protected; Toxicity [32]: 1; Activity (Mus musculus [33]): 1; Activity (Rattus norvegicus [34]): 25% of animals protected |
| CC1(C)C(C(=O)NCCO)C1(C)C |  | 0 | 0 | 0 | 4 | 0 | 0 | 0 |  | 0 | 1 |  | 0 | 0 | 0 | 0 | 0 | 0 | 0 |  | Activity (Mus musculus [30]): 1; Activity (Rattus norvegicus [35]): 75% of the animals protected; Anticonvulsant Activity (Rattus norvegicus [36]): 50% of animals protected; Activity (Rattus norvegicus [37]): 75% of the animals protected; Activity (Mus musculus [33]): 1 |
| CC(CO)NC(=O)C1C(C)(C)C1(C)C (stereo not drawn) | 0 | 0 | 0 | 0 | 4 | 0 | 0 | 0 | 0 | 0 | 1 |  | 0 | 0 | 0 | 0 | 0 | 0 |  |  | Activity (Rattus norvegicus [38]): 25% of the animals protected; Activity (Rattus norvegicus [39]): 25% of the animals protected; Toxicity (Mus musculus [17]): 0 |
